In ChEMBL document CHEMBL4038328, “Structure-Guided Optimization of HIV Integrase Strand Transfer Inhibitors” (J Med Chem, 2017):

Experiments:
[1] = Inhibition of HIV1 integrase 3' processing activity using 5'-end 32P labeled DNA substrate measured after 2 hrs by PAGE based phosphor imaging method; parameters: species or system Human immunodeficiency virus 1
Method in brief: (§1)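 Gel-based assay, Mg2+ cofactor: 400 nM integrase with 20 nM DNA substrate 5′-32P-labeled on transferred strand in 50 mM MOPS pH 7.2, 7.5 mM MgCl2, 14 mM 2-mercaptoethanol, inhibitor or DMSO; 2 h at 37 °C. Stopped with formamide/SDS loading buffer; products resolved on 16% denaturing polyacrylamide gels, quantified by phosphorimaging.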

[2] = Inhibition of HIV1 integrase strand transfer activity using 5'-end 32P labeled DNA substrate measured after 2 hrs by PAGE based phosphor imaging method; parameters: species or system Human immunodeficiency virus 1; method in brief: as §1
[3] = test system: Human immunodeficiency virus 1; assay: Selectivity ratio of EC50 for VSV-G pseudotyped HIV1 harboring integrase Y143R mutant infected in HOS cells to EC50 for VSV-G pseudotyped HIV1 harboring wild-type integrase infected in HOS cells; format: functional
Method in brief: (§2)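 Fold change is the EC50 against the mutant-IN vector divided by the EC50 against the WT-IN vector. Both come from the single-round luciferase infectivity assay in HOS cells, with a 3 h compound pretreatment followed by 48 h infection.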

[4] = test system: Human immunodeficiency virus 1; assay: Antiviral activity against VSV-G pseudotyped HIV1 harboring wild-type integrase infected in HOS cells pretreated […] for 3 hrs followed by viral infection measured after 48 hrs by luciferase reporter gene assay; format: functional, cell-based; conditions: Human immunodeficiency virus 1, HOS
Method in brief: (§3)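 Single-round luciferase HIV-1 vector (pNLNgoMIVR−ΔLUC carrying WT or mutant IN) was pseudotyped with VSV-g by calcium phosphate co-transfection of 293 cells, and supernatant was harvested after 48 h. HOS cells were seeded at 4000/well in DMEM with 5% FBS and 5% newborn calf serum. They were pretreated 3 h at 37 °C with 5–0.0001 μM (11 serial dilutions), then infected for 48 h. Luminescence was normalized to untreated cells, and EC50 came from nonlinear regression.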

[5] = test system: Human immunodeficiency virus 1; assay: Selectivity ratio of EC50 for VSV-G pseudotyped HIV1 harboring integrase N155H mutant infected in HOS cells to EC50 for VSV-G pseudotyped HIV1 harboring wild-type integrase infected in HOS cells; format: functional; method in brief: as §2
[6] = test system: Human immunodeficiency virus 1; assay: Selectivity ratio of EC50 for VSV-G pseudotyped HIV1 harboring integrase G140S/Q148H mutant infected in HOS cells to EC50 for VSV-G pseudotyped HIV1 harboring wild-type integrase infected in HOS cells; format: functional; method in brief: as §2
[7] = test system: Human immunodeficiency virus 1; assay: Antiviral activity against VSV-G pseudotyped HIV1 harboring integrase N155H mutant infected in HOS cells pretreated […] for 3 hrs followed by viral infection measured after 48 hrs by luciferase reporter gene assay; format: functional, cell-based; conditions: Human immunodeficiency virus 1, HOS; method in brief: as §3
HOS = assay: Cytotoxicity against HOS cells assessed as reduction in cell viability after 48 hrs by ATPLite luminescence assay; format: cell-based; conditions: human, hos, 48 h
Method in brief: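 HOS cells seeded at 4000 per well the day before, exposed to compounds over 250 to 0.05 μM at 37 °C for 48 h. ATP measured by luminescence after lysis and 20 min signal development at room temperature.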

[8] = test system: Human immunodeficiency virus 1; assay: Antiviral activity against VSV-G pseudotyped HIV1 harboring integrase Y143R mutant infected in HOS cells pretreated […] for 3 hrs followed by viral infection measured after 48 hrs by luciferase reporter gene assay; format: functional, cell-based; conditions: Human immunodeficiency virus 1, HOS; method in brief: as §3
[9] = test system: Human immunodeficiency virus 1; assay: Antiviral activity against VSV-G pseudotyped HIV1 harboring integrase G140S/Q148H double mutant infected in HOS cells pretreated […] for 3 hrs followed by viral infection measured after 48 hrs by luciferase reporter gene assay; format: functional, cell-based; conditions: Human immunodeficiency virus 1, HOS; method in brief: as §3
[10] = test system: Human immunodeficiency virus 1; assay: Antiviral activity against VSV-G pseudotyped HIV1 harboring integrase G118R mutant infected in HOS cells pretreated […] for 3 hrs followed by viral infection measured after 48 hrs by luciferase reporter gene assay; format: functional, cell-based; conditions: Human immunodeficiency virus 1, HOS; method in brief: as §3
[11] = test system: Human immunodeficiency virus 1; assay: Selectivity ratio of EC50 for VSV-G pseudotyped HIV1 harboring integrase G118R mutant infected in HOS cells to EC50 for VSV-G pseudotyped HIV1 harboring wild-type integrase infected in HOS cells; format: functional; method in brief: as §2
[12] = test system: Human immunodeficiency virus 1; assay: Antiviral activity against VSV-G pseudotyped HIV1 harboring integrase E92Q mutant infected in HOS cells pretreated […] for 3 hrs followed by viral infection measured after 48 hrs by luciferase reporter gene assay; format: functional, cell-based; conditions: Human immunodeficiency virus 1, HOS; method in brief: as §3
[13] = test system: Human immunodeficiency virus 1; assay: Selectivity ratio of EC50 for VSV-G pseudotyped HIV1 harboring integrase H51Y/R263K double mutant infected in HOS cells to EC50 for VSV-G pseudotyped HIV1 harboring wild-type integrase infected in HOS cells; format: functional; method in brief: as §2
[14] = test system: Human immunodeficiency virus 1; assay: Antiviral activity against VSV-G pseudotyped HIV1 harboring integrase T66I mutant infected in HOS cells pretreated […] for 3 hrs followed by viral infection measured after 48 hrs by luciferase reporter gene assay; format: functional, cell-based; conditions: Human immunodeficiency virus 1, HOS; method in brief: as §3
[15] = test system: Human immunodeficiency virus 1; assay: Selectivity ratio of EC50 for VSV-G pseudotyped HIV1 harboring integrase H51Y mutant infected in HOS cells to EC50 for VSV-G pseudotyped HIV1 harboring wild-type integrase infected in HOS cells; format: functional; method in brief: as §2
[16] = test system: Human immunodeficiency virus 1; assay: Selectivity ratio of EC50 for VSV-G pseudotyped HIV1 harboring integrase R263K mutant infected in HOS cells to EC50 for VSV-G pseudotyped HIV1 harboring wild-type integrase infected in HOS cells; format: functional; method in brief: as §2
[17] = test system: Human immunodeficiency virus 1; assay: Antiviral activity against VSV-G pseudotyped HIV1 harboring integrase R263K mutant infected in HOS cells pretreated […] for 3 hrs followed by viral infection measured after 48 hrs by luciferase reporter gene assay; format: functional, cell-based; conditions: Human immunodeficiency virus 1, HOS; method in brief: as §3
[18] = test system: Human immunodeficiency virus 1; assay: Selectivity ratio of EC50 for VSV-G pseudotyped HIV1 harboring integrase T66I mutant infected in HOS cells to EC50 for VSV-G pseudotyped HIV1 harboring wild-type integrase infected in HOS cells; format: functional; method in brief: as §2
[19] = test system: Human immunodeficiency virus 1; assay: Selectivity ratio of EC50 for VSV-G pseudotyped HIV1 harboring integrase E92Q mutant infected in HOS cells to EC50 for VSV-G pseudotyped HIV1 harboring wild-type integrase infected in HOS cells; format: functional; method in brief: as §2
[20] = test system: Human immunodeficiency virus 1; assay: Antiviral activity against VSV-G pseudotyped HIV1 harboring integrase H51Y mutant infected in HOS cells pretreated […] for 3 hrs followed by viral infection measured after 48 hrs by luciferase reporter gene assay; format: functional, cell-based; conditions: Human immunodeficiency virus 1, HOS; method in brief: as §3
[21] = test system: Human immunodeficiency virus 1; assay: Antiviral activity against VSV-G pseudotyped HIV1 harboring integrase H51Y/R263K double mutant infected in HOS cells pretreated […] for 3 hrs followed by viral infection measured after 48 hrs by luciferase reporter gene assay; format: functional, cell-based; conditions: Human immunodeficiency virus 1, HOS; method in brief: as §3

| Compound | IC50 [1] [nM] | IC50 [2] [nM] | Ratio EC50 [3] | EC50 [4] [nM] | Ratio EC50 [5] | Ratio EC50 [6] | EC50 [7] [nM] | CC50 (HOS) [nM] | EC50 [8] [nM] | EC50 [9] [nM] | further results |
| --- | --- | --- | --- | --- | --- | --- | --- | --- | --- | --- | --- |
| O=C(NCc1ccc(F)cc1F)c1c(O)c2ccc(N3CCCCC3)nc2n(O)c1=O | > 333000 | 70000 | – | – | – | – | – | – | – | – | – |
| COC(=O)CNc1c(C(=O)NCc2ccc(F)cc2F)c(=O)n(O)c2ncc(CCCCCO)cc12 | 2100 | 4 | 1 | 3.3 | 3 | 13 | 11 | > 250000 | 3.5 | 42 | – |
| Nc1c(C(=O)NCc2ccc(F)cc2F)c(=O)n(O)c2ncc(CCC(=O)NCCO)cc12 | – | 2 | – | 263 | – | – | – | > 250000 | – | – | – |
| Nc1c(C(=O)NCc2ccc(F)cc2F)c(=O)n(O)c2ncc(/C=C/C(=O)NCCO)cc12 | – | 7 | – | 196 | – | – | – | > 250000 | – | – | – |
| CN(C)C(=O)/C=C/c1cnc2c(c1)c(N)c(C(=O)NCc1ccc(F)cc1F)c(=O)n2O | – | 5 | 5 | 1.6 | 9 | 36 | 15 | > 250000 | 7.2 | 58 | – |
| CC(=O)OCCCCCc1cnc2c(c1)c(NCCO)c(C(=O)NCc1ccc(F)cc1F)c(=O)n2O | – | – | 0.8 | 5.3 | 2 | 1 | 10 | > 100000 | 4.1 | 5.3 | EC50 [10]: 15 nM; Ratio EC50 [11]: 3; EC50 [12]: 3.8 nM; Ratio EC50 [13]: 3; EC50 [14]: 1.2 nM; Ratio EC50 [15]: 1; Ratio EC50 [16]: 0.7; EC50 [17]: 3.6 nM; Ratio EC50 [18]: 0.2; Ratio EC50 [19]: 0.7; EC50 [20]: 7.4 nM; EC50 [21]: 15 nM |
| Nc1c(C(=O)NCc2ccc(F)cc2F)c(=O)n(O)c2ncc(CCCCc3ccccc3)cc12 | 42000 | – | 0.4 | 11 | 4 | 12 | 39 | 13000 | 4.7 | 128 | – |
| Nc1c(C(=O)NCc2ccc(F)cc2F)c(=O)n(O)c2ncc(CCCOCCO)cc12 | 1500 | 2 | 0.8 | 1.6 | 3 | 22 | 4.2 | > 250000 | 1.2 | 35 | – |
| COc1ccc2c(N)c(C(=O)NCc3ccc(F)cc3F)c(=O)n(O)c2n1 | 18000 | 11 | 2 | 30 | 13 | 120 | 400 | 2200 | 62 | 3600 | – |
| O=C(NCc1ccc(F)cc1F)c1c(O)c2ccc(N3CCOCC3)nc2n(O)c1=O | > 333000 | 1900 | – | – | – | – | – | – | – | – | – |
| O=C(NCc1ccc(F)cc1F)c1c(O)c2cc(CCCCCO)cnc2n(O)c1=O | 14300 | 12 | 0.3 | 24 | 1 | 1 | 32 | > 250000 | 8.3 | 29 | – |
| COC(=O)CNc1c(C(=O)NCc2ccc(F)cc2F)c(=O)n(O)c2nc(N3CCCCC3)ccc12 | > 333000 | 96000 | – | – | – | – | – | – | – | – | – |
| Nc1c(C(=O)NCc2ccc(F)cc2F)c(=O)n(O)c2nc(N3CCCCC3)ccc12 | > 333000 | 54000 | – | – | – | – | – | – | – | – | – |
| COc1ccc2c(O)c(C(=O)NCc3ccc(F)cc3F)c(=O)n(O)c2n1 | 32000 | 33 | – | 215 | – | – | – | 12000 | – | – | – |
| CN(C)C(=O)CCc1cnc2c(c1)c(N)c(C(=O)NCc1ccc(F)cc1F)c(=O)n2O | – | 8 | 5 | 1.3 | 5 | 12 | 6.8 | > 250000 | 6 | 16 | – |
| Nc1c(C(=O)NCc2ccc(F)cc2F)c(=O)n(O)c2ncc(CCCC3CCCCC3)cc12 | 289000 | – | 2 | 53 | 3 | – | 146 | 27400 | 112 | – | – |
| CC(C)NC(=O)/C=C/c1cnc2c(c1)c(N)c(C(=O)NCc1ccc(F)cc1F)c(=O)n2O | – | 6 | 5 | 2.1 | 6 | 136 | 12 | > 250000 | 11 | 286 | – |
| CN(C)CCCc1cnc2c(c1)c(N)c(C(=O)NCc1ccc(F)cc1F)c(=O)n2O | 3000 | 14 | 1 | 6.1 | 5 | 5 | 29 | 5000 | 7 | 32 | – |
| COC(=O)CNc1c(C(=O)NCc2ccc(F)cc2F)c(=O)n(O)c2nc(N3CCOCC3)ccc12 | > 333000 | 6200 | – | – | – | – | – | – | – | – | – |
| Nc1c(C(=O)NCc2ccc(F)cc2F)c(=O)n(O)c2ncc(CCc3ccccc3)cc12 | 48000 | 14 | 1 | 5.6 | 4 | 25 | 21 | 18000 | 5.5 | 140 | – |
| Nc1c(C(=O)NCc2ccc(F)cc2F)c(=O)n(O)c2nc(N3CCOCC3)ccc12 | > 333000 | 54000 | – | – | – | – | – | – | – | – | – |
| Nc1c(C(=O)NCc2ccc(F)cc2F)c(=O)n(O)c2ncc(CCC(=O)O)cc12 | – | 4 | 3 | 1.9 | 5 | 103 | 10 | > 250000 | 4.9 | 195 | – |
| CC(C)NC(=O)CCc1cnc2c(c1)c(N)c(C(=O)NCc1ccc(F)cc1F)c(=O)n2O | – | 2 | 2 | 5 | 2 | 3 | 11 | > 250000 | 8.7 | 13 | – |
| COC(=O)CNc1c(C(=O)NCc2ccc(F)cc2F)c(=O)n(O)c2nc(OC)ccc12 | 20000 | 42 | 2 | 32 | 39 | – | 1260 | 12000 | 52 | – | – |
